Molecular target: T1, Calpain-2 catalytic subunit (Homo sapiens, UniProt P17655)
T1 sequence (P17655 whole entry): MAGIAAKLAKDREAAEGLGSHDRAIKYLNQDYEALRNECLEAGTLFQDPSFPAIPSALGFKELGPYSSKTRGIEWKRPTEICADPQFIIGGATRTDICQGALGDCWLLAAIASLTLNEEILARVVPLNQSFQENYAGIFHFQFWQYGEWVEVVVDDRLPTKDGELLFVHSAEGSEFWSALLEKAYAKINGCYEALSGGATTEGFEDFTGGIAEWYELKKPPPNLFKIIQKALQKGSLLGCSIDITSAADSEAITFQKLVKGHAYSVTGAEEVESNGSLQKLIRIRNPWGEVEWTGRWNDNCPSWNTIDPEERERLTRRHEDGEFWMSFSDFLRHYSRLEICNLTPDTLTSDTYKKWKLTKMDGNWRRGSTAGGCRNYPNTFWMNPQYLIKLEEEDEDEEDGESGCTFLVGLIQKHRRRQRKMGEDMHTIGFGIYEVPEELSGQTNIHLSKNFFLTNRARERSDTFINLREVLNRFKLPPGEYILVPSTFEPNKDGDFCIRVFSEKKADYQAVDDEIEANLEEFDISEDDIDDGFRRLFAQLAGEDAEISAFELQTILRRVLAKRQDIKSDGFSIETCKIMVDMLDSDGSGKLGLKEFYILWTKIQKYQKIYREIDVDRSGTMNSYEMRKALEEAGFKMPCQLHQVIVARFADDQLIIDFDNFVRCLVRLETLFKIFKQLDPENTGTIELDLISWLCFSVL
Experiment: Compound was evaluated for the inhibition of Cysteine protease Calpain 2
Method in brief: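 Calpain assay in 25 mM Tris, pH 8.0, with 10 mM CaCl₂ and 5% DMSO. Suc-Leu-AMC hydrolysis was read as initial velocity (t = 30-60 s) after a 30 s delay, at room temperature. Five or more inhibitor concentrations (not above 2 × K_obs) were used at two fixed substrate levels. Ki came from Dixon plots (1/v vs I) averaged over triplicates.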

Compound | Ki [nM]
CCNC(=O)C(=O)C(CC)NC(=O)C(CC(C)C)NC(=O)c1nccc2ccccc12 (stereo not drawn) [Isoquinoline-1-carboxylic acid [1-(1-ethylaminooxalyl-propylcarbamoyl)-3-methyl-butyl]-amide] | 110
CCC(NC(=O)C(CC(C)C)NC(=O)OCc1ccccc1)C(=O)C(=O)NC (stereo not drawn) [[3-Methyl-1-(1-methylaminooxalyl-propylcarbamoyl)-butyl]-carbamic acid benzyl ester] | 83
CCNC(=O)C(=O)C(CC)NC(=O)C(CC(C)C)NC(=O)Cc1cccc2ccccc12 (stereo not drawn) [3-[4-Methyl-2-(2-naphthalen-1-yl-acetylamino)-pentanoylamino]-2-oxo-pentanoic acid ethylamide] | 250
CCC(NC(=O)C(CC(C)C)NC(=O)OCc1ccccc1)C(=O)C(=O)NCc1ccccc1 (stereo not drawn) [[1-(1-Benzylaminooxalyl-propylcarbamoyl)-3-methyl-butyl]-carbamic acid benzyl ester] | 350
CC(C)CC(NC(=O)OCc1ccccc1)C(=O)NC(Cc1ccccc1)C(=O)C(=O)NCCNC(=O)CCCC[C@@H]1SC[C@@H]2NC(=O)N[C@@H]21 (stereo partly drawn) [[1-(1-Benzyl-2-oxo-2-{2-[5-((3aR,6S,6aS)-2-oxo-hexahydro-thieno[3,4-d]imidazol-6-yl)-pentanoylamino]-ethylcarbamoyl}-ethylcarbamoyl)-3-methyl-butyl]-carbamic acid benzyl ester] | 160
CCC(NC(=O)C(CC(C)C)NC(=O)OCc1ccccc1)C(=O)C(=O)NCc1cc(OC)cc(OC)c1 (stereo not drawn) [{1-[1-(3,5-Dimethoxy-benzylaminooxalyl)-propylcarbamoyl]-3-methyl-butyl}-carbamic acid benzyl ester] | 22
CCC(NC(=O)C(CC(C)C)NC(=O)OCc1ccccc1)C(=O)C(=O)NCC(O)c1ccc(N(C)C)cc1 (stereo not drawn) [(1-{1-[2-(4-Dimethylamino-phenyl)-2-hydroxy-ethylaminooxalyl]-propylcarbamoyl}-3-methyl-butyl)-carbamic acid benzyl ester] | 410
CCC(NC(=O)C(CC(C)C)NC(=O)OCc1ccccc1)C(=O)C(=O)NCCNC(=O)CCCC[C@@H]1SC[C@@H]2NC(=O)N[C@@H]21 (stereo partly drawn) [[3-Methyl-1-(1-{2-[5-((3aR,6S,6aS)-2-oxo-hexahydro-thieno[3,4-d]imidazol-6-yl)-pentanoylamino]-ethylaminooxalyl}-propylcarbamoyl)-butyl]-carbamic acid benzyl ester] | 280

Continued, values first:

Ki [nM] | Compound
23 | CC(C)CC(NC(=O)OCc1ccccc1)C(=O)NC(Cc1ccccc1)C(=O)C(=O)NCc1ccc2ccccc2n1 (stereo not drawn) [(1-{1-Benzyl-2-oxo-2-[(quinolin-2-ylmethyl)-carbamoyl]-ethylcarbamoyl}-3-methyl-butyl)-carbamic acid benzyl ester]
15 | CCC(NC(=O)C(CC(C)C)NC(=O)OCc1ccccc1)C(=O)C(=O)NCC(O)c1ccccc1 (stereo not drawn) [{1-[1-(2-Hydroxy-2-phenyl-ethylaminooxalyl)-propylcarbamoyl]-3-methyl-butyl}-carbamic acid benzyl ester]
120 | CC(C)CC(NC(=O)OCc1ccccc1)C(=O)NC(Cc1ccccc1)C(=O)C(=O)NCC(O)c1cccc(Oc2ccc(Cl)c(Cl)c2)c1 (stereo not drawn) [[1-(1-Benzyl-2-{2-[3-(3,4-dichloro-phenoxy)-phenyl]-2-hydroxy-ethylcarbamoyl}-2-oxo-ethylcarbamoyl)-3-methyl-butyl]-carbamic acid benzyl ester]
670 | CC(C)CC(NC(=O)OCc1ccccc1)C(=O)NC(Cc1ccccc1)C(=O)C(=O)NCC(O)c1ccc(OCc2ccccc2)c(OCc2ccccc2)c1 (stereo not drawn) [(1-{1-Benzyl-2-[2-(3,4-bis-benzyloxy-phenyl)-2-hydroxy-ethylcarbamoyl]-2-oxo-ethylcarbamoyl}-3-methyl-butyl)-carbamic acid benzyl ester]
350 | CC(C)CC(NC(=O)OCc1ccccc1)C(=O)NC(Cc1ccccc1)C(=O)C(=O)NCC(O)c1c(F)c(F)c(F)c(F)c1F (stereo not drawn) [{1-[1-Benzyl-2-(2-hydroxy-2-pentafluorophenyl-ethylcarbamoyl)-2-oxo-ethylcarbamoyl]-3-methyl-butyl}-carbamic acid benzyl ester]

Reference: BindingDB's records for doi:10.1021/jm950541c (Georgia Institute of Technology, 1996)
